# The source made the active and inactive calls. The calls are words filed in the database; no cut-off is given here.
# Columns and labels:
# Tyrosinase = target: T1, Tyrosinase (Agaricus bisporus, UniProt O42713); assay: Inhibition of mushroom tyrosinase
# T1 sequence (O42713 whole entry): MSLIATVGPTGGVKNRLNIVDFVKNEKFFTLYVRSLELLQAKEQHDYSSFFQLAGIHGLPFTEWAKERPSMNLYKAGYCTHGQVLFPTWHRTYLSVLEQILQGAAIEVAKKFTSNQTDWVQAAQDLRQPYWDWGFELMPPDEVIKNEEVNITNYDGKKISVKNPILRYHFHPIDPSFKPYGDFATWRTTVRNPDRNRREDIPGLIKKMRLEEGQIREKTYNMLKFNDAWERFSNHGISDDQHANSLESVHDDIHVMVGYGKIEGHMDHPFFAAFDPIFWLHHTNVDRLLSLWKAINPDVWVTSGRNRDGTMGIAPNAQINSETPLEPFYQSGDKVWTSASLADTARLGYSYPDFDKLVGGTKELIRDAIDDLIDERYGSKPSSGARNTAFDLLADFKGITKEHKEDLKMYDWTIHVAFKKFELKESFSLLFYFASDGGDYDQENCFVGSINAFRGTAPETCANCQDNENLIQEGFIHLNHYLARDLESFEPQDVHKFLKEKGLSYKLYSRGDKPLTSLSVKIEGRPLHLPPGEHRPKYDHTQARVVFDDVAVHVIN
# In short: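 Mushroom tyrosinase diphenolase assay: 1 mL reaction with 0.5 mM L-DOPA in 50 mM sodium phosphate buffer, pH 6.8, enzyme final 0.5 mg/mL, 25 °C. Compounds dissolved in DMSO (2.0% final); DMSO-only controls run. Dopachrome formation followed at 475 nm for 1 min. IC50 interpolated from dose–response curves; means of three experiments.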
# Staphylococcus aureus = assay: Antibacterial activity against Staphylococcus aureus after 24 hrs by agar dilution method; type: functional
# In short: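 MIC by agar dilution on Mueller–Hinton agar containing twofold serial dilutions from a 1 mg/mL DMSO stock. Final levels 50, 25, 12.5, 6.25, 3.1, 1.5, 0.8, 0.4 and 0.2. Inoculum was 16–18 h cultures at 0.5 McFarland; plates incubated 37 °C for 24 h. MIC is the lowest concentration preventing visible growth; levofloxacin was the reference.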
# [1] = target: T2, Tyrosinase (Agaricus bisporus) (UniProt O42713); assay: Inhibition of mushroom tyrosinase at 200 uM
# T2 sequence (whole entry): T1 sequence (O42713 whole entry)
# In short: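 Single-concentration check in the mushroom tyrosinase diphenolase assay. Conditions: 0.5 mM L-DOPA, 50 mM phosphate buffer pH 6.8, enzyme 0.5 mg/mL, 25 °C, 2.0% DMSO final with DMSO controls. Activity read as dopachrome absorbance at 475 nm over 1 min.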
# Escherichia coli = assay: Antibacterial activity against Escherichia coli at 1 mg/ml after 24 hrs by agar dilution method; type: functional, organism-based
# [2] = system: Staphylococcus epidermidis; assay: Antibacterial activity against Staphylococcus epidermidis at 1 mg/ml after 24 hrs by agar dilution method; type: functional, organism-based
# In short: (§1)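 Agar well diffusion: overnight (16–18 h, 37 °C) cultures set to 0.5 McFarland and mixed into Mueller–Hinton agar. Compound stock 1 mg/mL in DMSO loaded into 6 mm wells, with DMSO as control and levofloxacin as reference. Plates incubated 37 °C for 24 h. Read-out is the diameter of the growth-inhibition zone around each well.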
# Staphylococcus = assay: Antibacterial activity against Staphylococcus albus at 1 mg/ml after 24 hrs by agar dilution method; type: functional, organism-based
# Bacillus cereus = assay: Antibacterial activity against Bacillus cereus at 1 mg/ml after 24 hrs by agar dilution method; type: functional, organism-based
# Pseudomonas aeruginosa = assay: Antibacterial activity against Pseudomonas aeruginosa at 1 mg/ml after 24 hrs by agar dilution method; type: functional, organism-based; in short: as §1
Structure (SMILES),IC50 (Tyrosinase) [µM],MIC (Staphylococcus aureus) [µg/mL],inhibition [1],Activity (Escherichia coli),Activity [2],Activity (Staphylococcus),Activity (Bacillus cereus),Activity (Pseudomonas aeruginosa)
COCCCCOc1ccc(C=C2C(=O)NC(=O)NC2=O)cc1,> 200,> 25,12.2%,inactive,inactive,inactive,inactive,inactive
CCCCOCCOc1ccc(C=C2C(=O)NC(=S)NC2=O)cc1,107,3.1,85.9%,inactive,inactive,inactive,inactive,inactive
O=C1NC(=O)C(Cc2ccc(OCCO)cc2)C(=O)N1,> 200,> 12.5,5.27%,inactive,inactive,inactive,inactive,inactive
COCCOc1ccc(CC2C(=O)NC(=O)NC2=O)cc1,> 200,> 12.5,23.1%,inactive,inactive,inactive,inactive,inactive
O=C1CC(=O)NC(=S)N1 [THIOBARBITURIC],> 200,,8.21%,,,,,
CCCCOCCOc1ccc(CC2C(=O)NC(=S)NC2=O)cc1,179,6.25,78.7%,inactive,inactive,inactive,inactive,inactive
O=C1NC(=S)NC(=O)C1Cc1ccc(O)cc1,70,> 25,100%,inactive,inactive,inactive,inactive,inactive
COc1ccc(/C=C/C(=O)O)cc1,,,46.6%,,,,,
O=C1NC(=S)NC(=O)C1Cc1ccc(OCCO)cc1,156,> 25,95.9%,inactive,inactive,inactive,inactive,inactive
COCCOc1ccc(CC2C(=O)NC(=S)NC2=O)cc1,113,> 12.5,100%,inactive,inactive,inactive,inactive,inactive
COCCOCCOc1ccc(CC2C(=O)NC(=O)NC2=O)cc1,> 200,> 12.5,14.3%,inactive,inactive,inactive,inactive,inactive
COCCOc1ccc(C=C2C(=O)NC(=S)NC2=O)cc1,28.4,> 12.5,100%,inactive,inactive,inactive,inactive,inactive
CCCCOCCOc1ccc(C=C2C(=O)NC(=O)NC2=O)cc1,45.4,> 25,100%,inactive,inactive,inactive,inactive,inactive
O=C1NC(=S)NC(=O)C1=Cc1ccc(O)cc1,14.5,3.1,100%,inactive,inactive,inactive,inactive,inactive
COCCCCOc1ccc(C=C2C(=O)NC(=S)NC2=O)cc1,77.8,> 25,100%,inactive,inactive,inactive,inactive,inactive
COCCOCCOc1ccc(C=C2C(=O)NC(=O)NC2=O)cc1,137,> 25,88.7%,inactive,inactive,inactive,inactive,inactive
O=C1NC(=S)NC(=O)C1=Cc1ccc(OCCO)cc1,> 200,> 25,16.5%,inactive,inactive,inactive,inactive,inactive
O=Cc1ccc(O)cc1 [4-HYDROXYBENZALDEHYDE],1220,,16.4%,,,,,
COCCOCCOc1ccc(CC2C(=O)NC(=S)NC2=O)cc1,132,> 12.5,97.5%,inactive,inactive,inactive,inactive,inactive
C[C@H]1COc2c(N3CCN(C)CC3)c(F)cc3c(=O)c(C(=O)O)cn1c23.C[C@H]1COc2c(N3CCN(C)CC3)c(F)cc3c(=O)c(C(=O)O)cn1c23.O [LEVOFLOXACIN],,0.4,,,,,,
O=C1CC(=O)NC(=O)N1 [BARBITURIC ACID],> 200,,5.95%,,,,,
COCCCCOc1ccc(CC2C(=O)NC(=O)NC2=O)cc1,> 200,> 12.5,1.15%,inactive,inactive,inactive,inactive,inactive
COCCOc1ccc(C=C2C(=O)NC(=O)NC2=O)cc1,75.4,> 25,100%,inactive,inactive,inactive,inactive,inactive
O=C1NC(=O)C(=Cc2ccc(OCCO)cc2)C(=O)N1,> 200,> 25,22.4%,inactive,inactive,inactive,inactive,inactive
CCCCOCCOc1ccc(CC2C(=O)NC(=O)NC2=O)cc1,> 200,> 12.5,inactive,inactive,inactive,inactive,inactive,inactive
O=C1NC(=O)C(=Cc2ccc(O)cc2)C(=O)N1,14,> 25,100%,inactive,inactive,inactive,inactive,inactive
O=C1NC(=O)C(Cc2ccc(O)cc2)C(=O)N1,> 200,> 12.5,47.5%,inactive,inactive,inactive,inactive,inactive
COCCCCOc1ccc(CC2C(=O)NC(=S)NC2=O)cc1,> 200,> 12.5,9.85%,inactive,inactive,inactive,inactive,inactive
COCCOCCOc1ccc(C=C2C(=O)NC(=S)NC2=O)cc1,34.2,> 12.5,100%,inactive,inactive,inactive,inactive,inactive
